Laboratory results published in ChEMBL document CHEMBL4118094, “Structure-Guided Design and Initial Studies of a Bifunctional MEK/PI3K Inhibitor (ST-168)” (ACS Med Chem Lett, 2017).
Activity calls are given as the source filed them. The rule behind the calls is not given here.

Columns and labels:
A-375 [1] = assay: Antitumor activity against human A375 cells xenografted in athymic Foxn1nu mouse assessed as tumor growth inhibition at 400 mg/kg, qd administered via oral gavage for 42 days measured twice per week by MRI imaging analysis; format: functional, organism-based
Summary of the method: (§1)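 Nude mice inoculated in the flank with 5 x 10^6 A375 cells in 100 µl. Dosing began once tumors exceeded 100 mm3, after randomization. Daily oral gavage at 400 mg/kg until sacrifice at 42 days; vehicle was 200 µl OraPlus. Tumor growth followed by MRI twice per week.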

[2] = target: T1, Dual specificity mitogen-activated protein kinase kinase 1 (Homo sapiens, UniProt Q02750); assay: Inhibition of recombinant human GST-tagged MEK1 expressed in baculovirus infected Sf9 insect cells using inactive ERK2 as substrate preincubated for 30 mins followed by substrate addition measured after 2 hrs by kinase-glo reagent based bioluminescence assay
[3] = target: T1, Dual specificity mitogen-activated protein kinase kinase 1; assay: Inhibition of MEK1 in human A375 cell lysate assessed as reduction in ERK1/2 phosphorylation at Thr202/Tyr204 at 20 uM after 1 hr by Western blot analysis
Summary of the method: (§2)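 A375 cells (constitutive MEK1/PI3K pathway activation) incubated 1 h with compound at 20 µM against equimolar DMSO. Lysates immunoblotted: ERK1/2 phosphorylation for MEK1 activity, AKT Ser473 phosphorylation for PI3K activity.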

[4] = target: PI3-kinase p110-delta/p85-alpha (Homo sapiens, UniProt O00329); assay: Inhibition of recombinant human full length His-tagged PI3K p110delta/p85alpha expressed in baculovirus expression system coexpressing PIK3R1 by TR-FRET assay
Summary of the method: (§3)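 PI3K isoform activity by fluorescence-based Adapta TR-FRET kinase assay. Values are the average of 3 experiments, each run in duplicate, given as mean ± SEM.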

[5] = target: PI3-kinase p110-alpha/p85-alpha (Homo sapiens, UniProt P42336); assay: Inhibition of recombinant human full length His-tagged PI3K p110alpha/p85alpha expressed in baculovirus expression system coexpressing PIK3R1 by TR-FRET assay; summary of the method: as §3
Homo sapiens = species on record: Homo sapiens; assay: Inhibition of PI3K in human A375 cell lysate assessed as reduction in Akt phosphorylation at Ser473 residue at 20 uM after 1 hr by Western blot analysis; summary of the method: as §2
A-375 [6] = assay: Antiproliferative activity against human A375 spheroids at 20 uM after 72 hrs by calcein AM/ethidium homodimer 1 staining based fluorescence microscopy; format: functional, cell-based
Summary of the method: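 A375 melanoma spheroids exposed 72 h to compound at 20 µM; then stained with calcein AM (live, green) and ethidium homodimer-1 (dead, red). Read by fluorescence microscopy. Replicate experiments, representative images.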

A-375 [7] = assay: Antitumor activity against human A375 cells xenografted in athymic Foxn1nu mouse assessed as tumor growth inhibition at 400 mg/kg, qd administered via oral gavage measured after 35 days by MRI imaging analysis; format: functional, organism-based; summary of the method: as §1

Chain of PI3-kinase p110-delta/p85-alpha (P27986 whole entry, canonical isoform): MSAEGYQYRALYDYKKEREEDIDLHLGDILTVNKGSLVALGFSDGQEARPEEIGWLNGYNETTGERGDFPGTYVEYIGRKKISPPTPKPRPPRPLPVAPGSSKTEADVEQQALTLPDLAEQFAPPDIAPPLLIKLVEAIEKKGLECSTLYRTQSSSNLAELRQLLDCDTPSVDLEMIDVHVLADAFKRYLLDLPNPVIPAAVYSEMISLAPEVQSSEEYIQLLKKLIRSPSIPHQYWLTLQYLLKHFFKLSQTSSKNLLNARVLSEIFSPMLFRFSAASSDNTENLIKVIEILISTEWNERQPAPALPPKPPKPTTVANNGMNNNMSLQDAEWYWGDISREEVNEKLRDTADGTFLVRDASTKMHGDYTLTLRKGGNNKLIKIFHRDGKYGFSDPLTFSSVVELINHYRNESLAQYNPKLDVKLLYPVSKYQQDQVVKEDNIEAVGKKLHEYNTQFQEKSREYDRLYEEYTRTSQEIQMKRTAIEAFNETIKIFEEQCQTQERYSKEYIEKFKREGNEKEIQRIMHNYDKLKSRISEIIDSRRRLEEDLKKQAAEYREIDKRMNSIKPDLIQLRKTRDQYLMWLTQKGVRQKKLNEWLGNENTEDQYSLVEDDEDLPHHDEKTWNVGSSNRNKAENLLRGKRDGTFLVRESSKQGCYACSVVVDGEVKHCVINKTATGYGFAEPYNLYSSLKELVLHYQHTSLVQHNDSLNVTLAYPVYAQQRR
Chain of PI3-kinase p110-delta/p85-alpha (O00329 whole entry, canonical isoform): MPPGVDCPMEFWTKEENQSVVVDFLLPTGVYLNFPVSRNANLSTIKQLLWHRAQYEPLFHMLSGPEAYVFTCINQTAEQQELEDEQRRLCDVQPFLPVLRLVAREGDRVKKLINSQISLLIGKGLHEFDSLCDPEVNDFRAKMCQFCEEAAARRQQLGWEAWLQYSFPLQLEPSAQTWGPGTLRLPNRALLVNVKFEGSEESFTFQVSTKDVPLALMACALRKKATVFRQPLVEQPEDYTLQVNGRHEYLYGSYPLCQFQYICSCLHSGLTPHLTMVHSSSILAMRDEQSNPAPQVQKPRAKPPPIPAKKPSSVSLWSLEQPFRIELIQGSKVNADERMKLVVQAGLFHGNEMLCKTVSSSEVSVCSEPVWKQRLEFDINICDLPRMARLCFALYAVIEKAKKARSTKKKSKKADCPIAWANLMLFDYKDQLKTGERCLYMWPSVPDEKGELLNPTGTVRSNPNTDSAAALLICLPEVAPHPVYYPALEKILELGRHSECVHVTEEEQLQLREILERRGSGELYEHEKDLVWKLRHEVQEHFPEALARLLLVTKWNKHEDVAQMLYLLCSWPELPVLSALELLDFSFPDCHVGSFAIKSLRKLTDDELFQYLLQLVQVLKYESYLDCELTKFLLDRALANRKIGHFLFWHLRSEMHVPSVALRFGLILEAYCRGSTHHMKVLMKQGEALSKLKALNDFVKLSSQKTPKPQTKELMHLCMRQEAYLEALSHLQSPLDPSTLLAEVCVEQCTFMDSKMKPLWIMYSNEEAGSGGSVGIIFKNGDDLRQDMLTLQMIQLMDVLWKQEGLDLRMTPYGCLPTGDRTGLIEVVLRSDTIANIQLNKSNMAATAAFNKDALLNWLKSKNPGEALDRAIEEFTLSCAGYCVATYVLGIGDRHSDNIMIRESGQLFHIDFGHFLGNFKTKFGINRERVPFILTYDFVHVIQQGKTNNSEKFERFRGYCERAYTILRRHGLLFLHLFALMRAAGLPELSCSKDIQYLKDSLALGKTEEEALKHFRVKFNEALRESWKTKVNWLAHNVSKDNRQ
Chain of PI3-kinase p110-alpha/p85-alpha (P27986 whole entry): as the sequence (P27986 whole entry, canonical isoform) above
Chain of PI3-kinase p110-alpha/p85-alpha (P42336 whole entry): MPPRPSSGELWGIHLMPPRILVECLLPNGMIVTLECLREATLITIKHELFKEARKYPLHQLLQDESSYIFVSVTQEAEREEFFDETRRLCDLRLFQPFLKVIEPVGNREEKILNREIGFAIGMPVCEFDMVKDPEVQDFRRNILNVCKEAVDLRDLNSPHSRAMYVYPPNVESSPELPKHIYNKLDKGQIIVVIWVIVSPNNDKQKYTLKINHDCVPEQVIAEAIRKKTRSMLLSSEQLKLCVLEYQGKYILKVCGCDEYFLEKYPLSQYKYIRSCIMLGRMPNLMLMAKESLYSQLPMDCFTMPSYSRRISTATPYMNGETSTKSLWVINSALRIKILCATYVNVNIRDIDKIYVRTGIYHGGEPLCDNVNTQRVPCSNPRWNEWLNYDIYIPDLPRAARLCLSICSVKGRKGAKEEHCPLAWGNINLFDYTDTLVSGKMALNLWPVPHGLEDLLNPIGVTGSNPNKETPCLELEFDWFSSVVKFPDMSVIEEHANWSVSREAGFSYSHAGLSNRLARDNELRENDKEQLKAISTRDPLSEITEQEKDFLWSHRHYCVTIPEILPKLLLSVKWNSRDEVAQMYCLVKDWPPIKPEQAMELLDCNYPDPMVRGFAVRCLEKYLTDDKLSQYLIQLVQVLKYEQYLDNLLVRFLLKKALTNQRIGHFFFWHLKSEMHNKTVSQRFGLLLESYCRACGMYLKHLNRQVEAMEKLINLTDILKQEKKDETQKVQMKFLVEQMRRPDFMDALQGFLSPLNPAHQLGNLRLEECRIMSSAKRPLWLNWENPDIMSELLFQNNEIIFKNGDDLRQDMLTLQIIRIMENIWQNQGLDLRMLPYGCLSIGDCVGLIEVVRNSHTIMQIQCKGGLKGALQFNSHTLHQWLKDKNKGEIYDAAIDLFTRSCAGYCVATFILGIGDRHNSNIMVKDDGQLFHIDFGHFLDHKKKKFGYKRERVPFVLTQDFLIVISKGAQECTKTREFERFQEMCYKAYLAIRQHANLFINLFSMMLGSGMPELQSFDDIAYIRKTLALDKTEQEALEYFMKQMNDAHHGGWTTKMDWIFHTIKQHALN
T1 sequence (Q02750 whole entry): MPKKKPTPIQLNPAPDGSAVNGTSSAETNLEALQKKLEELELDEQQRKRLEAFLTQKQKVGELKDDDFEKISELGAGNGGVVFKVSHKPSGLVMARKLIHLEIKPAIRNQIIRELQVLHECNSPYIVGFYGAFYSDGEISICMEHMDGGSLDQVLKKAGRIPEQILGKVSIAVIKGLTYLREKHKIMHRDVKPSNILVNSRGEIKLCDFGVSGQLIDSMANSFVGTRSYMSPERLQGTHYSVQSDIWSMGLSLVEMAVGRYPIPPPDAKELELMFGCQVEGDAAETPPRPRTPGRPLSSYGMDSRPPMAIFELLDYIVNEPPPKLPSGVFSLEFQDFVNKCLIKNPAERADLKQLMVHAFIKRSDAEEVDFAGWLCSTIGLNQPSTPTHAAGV

Structure (SMILES)	TGI (A-375 [1])	IC50 [2] [µM]	inhibition [3]	IC50 [4] [µM]	IC50 [5] [µM]	inhibition (Homo sapiens)	Activity (A-375 [6])	TGI (A-375 [7])
O=C(NOCCOCCOCCOCCN1CCN(c2nc(N3CCOCC3)nc(-n3c(C(F)F)nc4ccccc43)n2)CC1)c1ccc(F)c(F)c1Nc1ccc(I)cc1F	Active	0.398	Active	0.942	0.191	Active	Active	
CC(=O)N1CCN(c2nc(N3CCOCC3)nc(-n3c(C(F)F)nc4ccccc43)n2)CC1				0.0029	0.0082			
O=C(NOCCOCCOCCOCCC(=O)N1CCN(c2nc(N3CCOCC3)nc(-n3c(C(F)F)nc4ccccc43)n2)CC1)c1ccc(F)c(F)c1Nc1ccc(I)cc1F		0.182	Active	0.0417	0.0692	Active	Active	Active
NOCCOCCOCCOCCC(=O)N1CCN(c2nc(N3CCOCC3)nc(-n3c(C(F)F)nc4ccccc43)n2)CC1				0.0013	0.0115			
FC(F)c1nc2ccccc2n1-c1nc(N2CCNCC2)nc(N2CCOCC2)n1				0.142	0.18			
